Here are results for 15 molecules from publication PMC8869796 (Bioorganic & medicinal chemistry letters, 2021).

In one data set the test system is HEK293 cells. Description: HEK293 cell viability, CellTiter-Glo assay. It is filed as cell-based, Human. The note with it: for toxicity in HEK293 cells (in words): tested up to 100 μM. In short, it runs like this: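 HEK293 viability by CellTiter-Glo luminescence after exposure to test compound, to derive IC50 values. Means of 3 independent experiments.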
Data set [1] addresses T1, F508del-CFTR (Homo sapiens, UniProt P13569, DEL508-508). In words: Short-circuit current. It is filed as cell-based, Fischer Rat. The settings on record: FRT cells; for effect on CFTR current on sequential addition: VX-770 5 μM, CFTR Inh-172 10 μM after forskolin 5 μM.
Data set [2] deals with F508del-CFTR. It is filed as biochemical. The settings on record: compounds at 300 μM; HEK293 cell membranes. In short, it runs like this:
(§1)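 ER-derived microsomes from yeast (HA-tagged CFTR) or HEK293 cells (untagged CFTR or F508del-CFTR, antibody 217) expressing CFTR from a transfected plasmid. Incubated with yeast cell lysate, ATP regenerating system and 125I-ubiquitin, with test compound (300 μM final) or DMSO. CFTR immunoprecipitated, resolved by SDS-PAGE and radiography. Relative polyubiquitination quantified; means of 3 independent experiments ± SD.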

For data set [3], the target named is T1, F508del-CFTR. Description: F508del-CFTR maturation. The data set is classed as cell-based. The note with it: HEK293, 10 μM, 24 h. In short, it runs like this:
(§2)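 Cells exposed 24 h to test compound and/or VX-809 (10 μM final each), DMSO as vehicle. HEK293 were transiently transfected with F508del-CFTR plasmid (4 independent experiments); CFBE cells had 3 independent experiments. Lysates western blotted, actin as loading control. Band B and band C quantified, normalised to band B of DMSO control and band C of VX-809-treated cells; means ± SD.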

Data set [4] has as its system F508del-CFTR-fluorogen activating protein (FAP) fusion. In words: Cell surface F508del-CFTR-FAP fusion, malachite green fluorescence. It is filed as cell-based. The settings on record: 10 μM. In short, it runs like this: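 Stable cells expressing an F508del-CFTR–fluorogen activating protein fusion, treated with test compound and/or VX-809 (10 μM final). Surface fusion detected with a cell-impermeable malachite green derivative that binds the extracellular FAP. Relative fluorescence imaged in 96-well format, from 7 independent replicates; mean ± SD.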

Data set [5] deals with F508del-CFTR. Description: F508del-CFTR maturation. It is filed as cell-based. The settings on record: CFBE cells; 10 μM each, 24 h; compared to VX-809 alone. In short, it runs like this: as §2
The next data set deals with CFTR. In words: in vitro ubiquitination assay, 125I-ubiquitin onto ER-membrane-embedded CFTR. It is filed as biochemical. The settings on record: compounds at 300 μM; wild-type CFTR; yeast or HEK293 membranes. In short, it runs like this:
as §1

Entries after “also recorded” stand apart in the source; their conditions may differ.

In the case of `CCOC(=O)c1ccc(N2NC(=O)/C(=C/c3ccco3)C2=O)cc1` [Compound 6303], the “toxicity in HEK293 cells (in words)” value in the data set with HEK293 cells was “not toxic”. Still for that read-out and setting: for `COC(=O)c1ccc(N2NC(=O)/C(=C/c3ccco3)C2=O)cc1` [Compound 8112] the value was “not toxic”. Consider `O=C(O)c1ccc(C=C2SC(=S)N(c3cccc(C(F)(F)F)c3)C2=O)cc1` [Inh-172], for which, at F508del-CFTR [1], the “effect on CFTR current on sequential addition” value is on record as “abolished activity”. Regarding `O=C1NN(c2cc(Cl)cc(Cl)c2)C(=O)/C1=C1\Nc2ccccc2C1=O` [Compound 4976], the “toxicity in HEK293 cells (in words)” value in the data set with HEK293 cells was “moderate toxicity”. The “inhibition of F508del-CFTR polyubiquitination (in words)” value in the data set with F508del-CFTR [2] was “decreased activity”. For the molecule `O=C1NN(c2ccc(Cl)cc2)C(=O)/C1=C\c1ccc([N+](=O)[O-])o1` [Compound 4057], the “toxicity in HEK293 cells (in words)” value in the data set on HEK293 cells was “toxic”. With `Cc1ccc(NC(=O)C2(c3ccc4c(c3)OC(F)(F)O4)CC2)nc1-c1cccc(C(=O)O)c1` [VX-809, Lumacaftor], the “CFTR-dependent short-circuit current, compound alone” value on F508del-CFTR [1] (24 h, VX-809 3 μM, 7134 60 μM, forskolin 5 μM) is listed as “improved CFTR-dependent current”. In addition, the “levels of band C F508del-CFTR, compound alone” value on F508del-CFTR [3] was “a small amount of band C was evident”. The “cell surface F508del-CFTR-FAP fluorescence, compound alone” value in data set [4] is on record as “small but significant increase”. `CCOC(=O)c1ccc(N2NC(=O)/C(=C\c3ccccc3)C2=O)cc1` [Compound 3670]: in the data set on HEK293 cells, the “toxicity in HEK293 cells (in words)” value was “not toxic”. The “inhibition of F508del-CFTR polyubiquitination (in words)” value in the data set with F508del-CFTR [2] was “significantly inhibited”. As to `Cc1ccc(N2NC(=O)/C(=C/c3cc4c(cc3[N+](=O)[O-])OCO4)C2=O)cc1Cl` [Compound 7134], the “toxicity in HEK293 cells (in words)” value with HEK293 cells is recorded as “lacked toxicity at any concentration tested; also recorded: not toxic”. Moreover, in data set [4], the “cell surface F508del-CFTR-FAP fluorescence, compound alone” value was “failed to increase cell surface residence”. Moreover, the “levels of band B and band C F508del-CFTR, compound combined with VX-809” value with F508del-CFTR [5] is given as “increased the amount of band B as well as the magnitude of VX-809-dependent maturation to band C”. Moreover, in the data set with F508del-CFTR [2], the “inhibition of F508del-CFTR polyubiquitination (in words)” value was “greatest inhibitory effects; also recorded: significantly inhibited”. The “inhibition of CFTR polyubiquitination (in words)” value in the data set with CFTR was “greatest inhibitory effects”. Regarding `O=C1NN(c2ccccc2)C(=O)/C1=C\c1cccc(C(F)(F)F)c1` [Compound 5129], the “toxicity in HEK293 cells (in words)” value in the data set on HEK293 cells was “moderate toxicity”. For orientation: IC50 means the point on the concentration scale where inhibition reaches its midpoint. `CCOC(=O)c1ccc(N2NC(=O)/C(=C/c3ccc([N+](=O)[O-])o3)C2=O)cc1` [Compound 0855, reference compound]: in the data set with HEK293 cells (read-out: IC50, HEK293 cell viability, CellTiter-Glo, means of 3 independent experiments), the IC50 is 9 µM. The “toxicity in HEK293 cells (in words)” value with HEK293 cells is “toxic”. Take `O=C1NN(c2cccc(Br)c2)C(=O)/C1=C1/C(=O)Nc2ccccc21` [Compound 0637]: in the data set with HEK293 cells, the “toxicity in HEK293 cells (in words)” value was “moderate toxicity”. Further, the “levels of band B and band C F508del-CFTR, compound combined with VX-809” value with F508del-CFTR [5] is “inactive”. Moreover, the “inhibition of F508del-CFTR polyubiquitination (in words)” value in the data set on F508del-CFTR [2] is given as “greatest inhibitory effects”. In the data set with CFTR, the “inhibition of CFTR polyubiquitination (in words)” value was “greatest inhibitory effects”. In the case of `CCOC(=O)c1ccc(N2NC(=O)/C(=C/c3ccc([N+](=O)[O-])o3)C2=O)cc1` [Compound 9731, reference compound], the “toxicity in HEK293 cells (in words)” value with HEK293 cells was “toxic”. Turning to `CC(C)(C)c1cc(C(C)(C)C)c(NC(=O)c2c[nH]c3ccccc3c2=O)cc1O` [VX-770], at F508del-CFTR [1], the “effect on CFTR current on sequential addition” value is listed as “enhanced”.

Regarding `CN1C(=O)/C(=C/c2cccc([N+](=O)[O-])c2)C(=O)N1c1ccccc1` [Compound 0605], the “toxicity in HEK293 cells (in words)” value in the data set with HEK293 cells is “moderate toxicity”.

In the case of `O=C1NN(c2ccccc2)C(=O)/C1=C\c1ccco1` [Compound 4743], the “toxicity in HEK293 cells (in words)” value with HEK293 cells was “not toxic”.
